Experimental data taken from ChEMBL document CHEMBL4400560, “Discovery and optimization of novel piperazines as potent inhibitors of fatty acid synthase (FASN)” (Bioorg Med Chem Lett, 2019).
Values after ≈ are worked out from the molar mass of the structure shown.

How the values were obtained:
[1] = Stability in mouse liver microsomes assessed as compound remaining after 30 mins; type: ADME, Microsome; settings: read-out: Stability
Outline: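 Mouse liver microsomes, 30-min incubation. Result expressed as percent of parent remaining.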

[2] = target: T1, Fatty acid synthase (Homo sapiens, UniProt P49327); assay: Inhibition of full length recombinant human FASN using acetyl-CoA/malonyl-CoA as substrate preincubated for 60 mins followed by substrate addition and measured after 90 mins in presence of NADPH
Outline: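 Full-length recombinant human FASN. CoA released is detected as a fluorescent conjugate with the coumarin maleimide CPM. IC50 is the mean of at least two separate runs.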

[3] = tested on: PC-3; assay: Antiproliferative activity against human PC3 cells after 96 hrs by MTT assay; type: functional, cell-based; settings: PC-3, 96 h
Outline: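 PC3 prostate cancer cells grown in medium with 10% lipid-reduced serum, a condition in which growth depends on de novo lipogenesis, in the presence of inhibitor. Antiproliferative IC50 reported as the mean of at least two separate runs.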

[4] = target: T1, Fatty acid synthase; assay: Inhibition of FASN in human BT474 cells preincubated for 1 hr followed by [14C]-acetate addition and measured after 4 hrs by scintillation counting assay; type: cell-based
Outline: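 BT474 breast cancer cells given 14C-acetate, which cellular FASN incorporates via acetyl-CoA into newly made radiolabeled palmitate. IC50 for blocking this incorporation is the mean of at least two separate runs.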

[5] = Kinetic solubility of compound at pH 7.4; type: physicochemical; settings: buffer, read-out: Kinetic_solubility
Outline: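 Kinetic solubility measured at pH 7.4.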

[6] = Toxicity in Balb/c nude mouse at 5 mg/kg, po administered as single dose; type: organism-based; settings: in vivo
Outline: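 Female Balb/c nude mice observed for acute toxicity after a single oral 5 mg/kg dose.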

[7] = Stability in mouse hepatocytes after 1 hr; type: ADME, cell-based, Hepatocyte; settings: read-out: Stability
[8] = Stability in mouse liver S9 fraction after 1 hr; type: ADME, subcellular; settings: read-out: Stability
[9] = AUC in mouse at mg/kg, po; type: ADME, organism-based; set-up: concentration or dose not given beside the values; settings: in vivo
Outline: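 Mouse oral PK study at 5 mg/kg p.o., with plasma exposure taken as AUC0-8h.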

[10] = tested on: MV4-11; assay: Antiproliferative activity against human MV4-11 cells after 96 hrs by CellTiter-Glo reagent-based assay; type: functional, cell-based; settings: MV4-11, 96 h
Outline: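 Antiproliferative activity measured in MV-411 cells. IC50 reported as the mean of at least two separate assay runs.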

[11] = Tmax in Balb/c nude mouse at 5 mg/kg, po; type: ADME, organism-based; settings: in vivo
Outline: (§1)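 Female Balb/c nude mice (n=6) dosed orally at 5 mg/kg in PEG400/ethanol (9:1). Exposure measured over 8 h, giving Tmax, Cmax, AUC0-8h and %F.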

[12] = Cmax in Balb/c nude mouse at 5 mg/kg, po; type: ADME, organism-based; set-up: dose 5 mg/kg, route oral; settings: in vivo; outline: as §1
[13] = AUC (0 to 8 hrs) in Balb/c nude mouse at 5 mg/kg, po; type: ADME, organism-based; set-up: time < 8 hr, dose 5 mg/kg, route oral; settings: in vivo; outline: as §1
[14] = Oral bioavailability in Balb/c nude mouse at 5 mg/kg; type: ADME, organism-based; settings: in vivo; outline: as §1
[15] = Tmax in Sprague-Dawley rat at 5 mg/kg, po; type: ADME, organism-based; settings: in vivo
Outline: (§2)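 Male Sprague-Dawley rats (n=3) given a single oral 5 mg/kg dose in PEG400/ethanol (9:1). Plasma followed over 24 h to give Tmax, Cmax, AUC0-24h and oral bioavailability (%F).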

[16] = Cmax in Sprague-Dawley rat at 5 mg/kg, po; type: ADME, organism-based; set-up: dose 5 mg/kg, route oral; settings: in vivo; outline: as §2
[17] = AUC (0 to 24 hrs) in Sprague-Dawley rat at 5 mg/kg, po; type: ADME, organism-based; set-up: dose 5 mg/kg, time < 24 hr, route oral; settings: in vivo; outline: as §2
[18] = Oral bioavailability in Sprague-Dawley rat at 5 mg/kg; type: ADME, organism-based; settings: in vivo; outline: as §2
[19] = tested on: Mus musculus; assay: In vivo inhibition of FASN in Harlan nude mouse xenografted with human MV411 cells assessed as increase in malonyl-CoA levels in tumors administered orally twice daily for 16 days and measured 4 hrs post last dose by LC-MS analysis; type: functional, organism-based
Outline: (§3)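 Mice carrying subcutaneous MV-411 xenografts were randomized at […] tumor size into four groups (n=4). Groups received vehicle (PEG400/ethanol 9:1 v/v) or 5, 25 or 50 mg/kg twice daily. Tumors were taken 4 h after the last dose for malonyl-CoA measurement by LC-MS (one-way ANOVA vs vehicle). Tumor growth inhibition was assessed vs vehicle after 16 days.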

[20] = tested on: MV4-11; assay: Antitumor activity against human MV4-11 cells xenografted in Harlan nude mouse assessed as tumor growth inhibition at 25 mg/kg, po administered twice daily for 16 days and measured 4 hrs post last dose; type: functional; settings: MV4-11, po, read-out: TGI; outline: as §3
[21] = tested on: MV4-11; assay: Antitumor activity against human MV4-11 cells xenografted in Harlan nude mouse assessed as tumor growth inhibition at 50 mg/kg, po administered twice daily for 16 days and measured 4 hrs post last dose; type: functional; settings: MV4-11, po, read-out: TGI; outline: as §3
[22] = Inhibition of ketoreductase (unknown origin); set-up: species or system Homo sapiens
[23] = Inhibition of enoyl reductase (unknown origin); set-up: species or system Homo sapiens
[24] = Inhibition of dehydratase (unknown origin); set-up: species or system Homo sapiens
[25] = Inhibition of thioesterase (unknown origin); set-up: species or system Homo sapiens
[26] = Intrinsic clearance in human liver microsomes; type: ADME, Microsome; settings: read-out: CLH
[27] = Intrinsic clearance in mouse liver microsomes; type: ADME, Microsome; settings: read-out: CLH
[28] = Toxicity in mouse assessed as drug tolerability administered as single dose; settings: in vivo
Outline: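 Mice received a single oral (PO) dose of 5 mg/kg and were watched for acute toxicity to judge tolerability. Female Balb/c nude mice were used for the fluorobenzoxazole analogues. Tolerability was expressed as whether the single dose was tolerated or as a maximum tolerated dose.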

T1 sequence (P49327 whole entry): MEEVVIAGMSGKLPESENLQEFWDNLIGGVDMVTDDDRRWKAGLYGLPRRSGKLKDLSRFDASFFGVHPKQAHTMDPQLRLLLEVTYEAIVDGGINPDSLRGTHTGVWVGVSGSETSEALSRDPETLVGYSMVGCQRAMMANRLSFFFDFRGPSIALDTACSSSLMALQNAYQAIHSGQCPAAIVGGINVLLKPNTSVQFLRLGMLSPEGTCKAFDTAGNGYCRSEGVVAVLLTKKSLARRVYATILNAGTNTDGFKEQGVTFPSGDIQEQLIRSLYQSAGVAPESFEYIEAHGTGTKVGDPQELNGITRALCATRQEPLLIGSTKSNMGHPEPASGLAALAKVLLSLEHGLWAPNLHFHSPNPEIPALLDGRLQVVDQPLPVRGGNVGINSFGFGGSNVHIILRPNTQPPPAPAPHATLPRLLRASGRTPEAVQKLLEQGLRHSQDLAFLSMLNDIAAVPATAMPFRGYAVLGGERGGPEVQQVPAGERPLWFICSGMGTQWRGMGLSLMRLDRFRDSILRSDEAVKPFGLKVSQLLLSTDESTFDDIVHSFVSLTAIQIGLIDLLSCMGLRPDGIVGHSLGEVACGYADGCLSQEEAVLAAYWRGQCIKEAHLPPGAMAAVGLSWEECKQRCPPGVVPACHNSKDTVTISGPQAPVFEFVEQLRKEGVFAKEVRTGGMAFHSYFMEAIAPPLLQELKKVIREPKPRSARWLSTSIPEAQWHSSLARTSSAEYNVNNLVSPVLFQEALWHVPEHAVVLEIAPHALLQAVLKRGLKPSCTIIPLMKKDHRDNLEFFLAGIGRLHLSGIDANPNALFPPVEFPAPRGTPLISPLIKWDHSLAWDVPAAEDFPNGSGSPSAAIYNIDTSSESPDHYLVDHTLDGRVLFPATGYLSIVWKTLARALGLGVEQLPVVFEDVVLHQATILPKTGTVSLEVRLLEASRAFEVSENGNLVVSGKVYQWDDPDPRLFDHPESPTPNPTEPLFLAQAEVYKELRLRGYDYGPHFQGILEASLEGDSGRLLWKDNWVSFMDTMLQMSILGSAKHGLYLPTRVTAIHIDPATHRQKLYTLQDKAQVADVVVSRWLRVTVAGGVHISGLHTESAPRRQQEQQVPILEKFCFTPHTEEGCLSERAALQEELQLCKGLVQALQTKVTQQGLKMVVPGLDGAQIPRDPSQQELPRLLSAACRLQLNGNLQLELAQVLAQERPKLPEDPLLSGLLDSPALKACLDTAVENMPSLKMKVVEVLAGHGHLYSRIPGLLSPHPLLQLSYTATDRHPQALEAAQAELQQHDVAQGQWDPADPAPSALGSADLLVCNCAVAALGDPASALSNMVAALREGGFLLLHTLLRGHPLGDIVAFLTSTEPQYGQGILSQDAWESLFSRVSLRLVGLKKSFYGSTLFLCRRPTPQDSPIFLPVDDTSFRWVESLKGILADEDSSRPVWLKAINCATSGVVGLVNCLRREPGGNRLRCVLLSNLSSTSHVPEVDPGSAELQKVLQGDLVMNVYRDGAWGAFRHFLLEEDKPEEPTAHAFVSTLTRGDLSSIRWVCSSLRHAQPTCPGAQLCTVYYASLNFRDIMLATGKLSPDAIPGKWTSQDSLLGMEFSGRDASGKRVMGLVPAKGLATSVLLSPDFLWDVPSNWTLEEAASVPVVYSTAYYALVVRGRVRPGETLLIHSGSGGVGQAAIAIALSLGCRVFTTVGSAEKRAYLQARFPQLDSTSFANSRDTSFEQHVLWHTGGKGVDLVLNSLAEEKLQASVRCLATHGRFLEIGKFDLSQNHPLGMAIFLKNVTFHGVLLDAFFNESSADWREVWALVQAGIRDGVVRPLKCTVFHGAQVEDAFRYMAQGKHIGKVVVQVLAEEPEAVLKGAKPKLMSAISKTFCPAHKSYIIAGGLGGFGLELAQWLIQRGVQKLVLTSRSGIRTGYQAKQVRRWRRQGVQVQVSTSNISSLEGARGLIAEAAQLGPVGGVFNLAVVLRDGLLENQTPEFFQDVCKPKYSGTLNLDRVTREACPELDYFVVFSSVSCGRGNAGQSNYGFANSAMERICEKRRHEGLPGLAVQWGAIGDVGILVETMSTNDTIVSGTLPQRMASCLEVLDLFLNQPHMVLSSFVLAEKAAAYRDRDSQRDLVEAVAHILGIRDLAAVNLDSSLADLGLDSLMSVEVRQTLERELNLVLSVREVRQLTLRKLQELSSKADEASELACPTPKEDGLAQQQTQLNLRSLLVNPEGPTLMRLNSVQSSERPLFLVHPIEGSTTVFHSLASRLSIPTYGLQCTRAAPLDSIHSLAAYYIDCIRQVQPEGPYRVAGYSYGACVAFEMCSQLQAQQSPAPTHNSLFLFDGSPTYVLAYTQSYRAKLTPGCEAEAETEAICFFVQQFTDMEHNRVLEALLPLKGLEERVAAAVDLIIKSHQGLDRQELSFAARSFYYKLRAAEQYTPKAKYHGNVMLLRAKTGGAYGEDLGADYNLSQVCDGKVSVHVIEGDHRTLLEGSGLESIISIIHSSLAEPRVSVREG

SMILES	remaining at 0.5 h [1]	IC50 [2]	IC50 [3]	IC50 [4]	solubility kinetic [5]	further results
O=C(c1ccc(-c2nc3cc(Cl)ccc3o2)cc1)N1CCN(C(=O)C2(O)CC2)CC1	85%	69 nM	49 nM	136 nM	6 µM (≈ 2.56 µg/mL)	
O=C(c1ccc(-c2ccccc2)cc1)N1CCN(C(=O)C2(O)CCC2)CC1	85%	1800 nM				
CC(C)(O)C(=O)N1CCN(C(=O)c2ccc(-c3ccccc3)cc2)CC1	99%	35000 nM				
Cn1ccc2cc(-c3ccc(C(=O)N4CCN(C(=O)C5(O)CC5)CC4)cc3)ccc21	81%	12 nM		19 nM	3 µM (≈ 1.21 µg/mL)	
Cn1ncc2ccc(-c3ccc(C(=O)N4CCN(C(=O)C5(O)CC5)CC4)cc3)cc21	89%	26 nM	12 nM		79 µM (≈ 32 µg/mL)	remaining at 1 h [7]: 77%; remaining at 1 h [8]: 75%; AUC [9]: 9.8 µM·h
COc1ccc(-c2ccc(C(=O)N3CCN(C(=O)C4(O)CC4)CC3)cc2)c(Cl)c1		3100 nM				
O=C(c1ccc(-c2ccccc2)cc1)N1CCN(C(=O)C2(O)CCCC2)CC1		> 50000 nM				
O=C(c1ccc(-c2ccccc2)cc1)N1CCN(C(=O)C2CCCC2)CC1		> 50000 nM				
O=C(c1ccc(-c2cc(Cl)ccc2F)cc1)N1CCN(C(=O)C2(O)CC2)CC1	66%	110 nM	138 nM	158 nM	43 µM (≈ 17.3 µg/mL)	
O=C(c1ccc(-c2nc3ccccc3o2)cc1)N1CCN(C(=O)C2(O)CC2)CC1	109%	54 nM	15 nM	101 nM	83 µM (≈ 32.5 µg/mL)	AUC [9]: 28.7 µM·h; microsomal CLint [26]: 7 µL/min/mg; microsomal CLint [27]: 7 µL/min/mg; MTD [28]: < 5 mg/kg
O=C(c1ccc(-c2ccc3ocnc3c2)cc1)N1CCN(C(=O)C2(O)CC2)CC1	60%	142 nM	142 nM	257 nM	92 µM (≈ 36 µg/mL)	
O=C(c1ccc(-c2ccc3[nH]ccc3c2)cc1)N1CCN(C(=O)C2(O)CC2)CC1	55%	16 nM	4 nM	18 nM	60 µM (≈ 23.4 µg/mL)	
O=C(c1ccc(-c2cnc3ccccc3c2)cc1)N1CCN(C(=O)C2(O)CC2)CC1	86%	10 nM		12 nM	82 µM (≈ 32.9 µg/mL)	
O=C(c1ccc(-c2nc3ccc(Cl)cc3o2)cc1)N1CCN(C(=O)C2(O)CC2)CC1	92%	97 nM	29 nM	104 nM	7 µM (≈ 2.98 µg/mL)	
Cn1c(-c2ccc(C(=O)N3CCN(C(=O)C4(O)CC4)CC3)cc2)cc2ccccc21	83%	33 nM	25 nM	70 nM	0.3 µM (≈ 0.121 µg/mL)	
O=C(c1ccc(-c2ccc3scnc3c2)cc1)N1CCN(C(=O)C2(O)CC2)CC1	88%	32 nM	17 nM	11 nM	95 µM (≈ 38.7 µg/mL)	
O=C(c1ccc(-c2ccccc2)cc1)N1CCN(C(=O)[C@H]2CCCO2)CC1	100%	1100 nM				
O=C(c1ccc(-c2ccccc2)cc1)N1CCN(C(=O)C2(O)CC2)CC1	95%	350 nM				
O=C(c1ccc(-c2cnc3cccnc3c2)cc1)N1CCN(C(=O)C2(O)CC2)CC1	89%	> 5000 nM		> 125000 nM	95 µM (≈ 38.2 µg/mL)	

Further lines, with some results ahead:

remaining at 0.5 h [1]	IC50 [2]	IC50 [3]	IC50 [4]	solubility kinetic [5]	SMILES	further results
69%	310 nM		4960 nM	67 µM (≈ 27 µg/mL)	O=C(c1ccc(-c2ccc(F)cc2Cl)cc1)N1CCN(C(=O)C2(O)CC2)CC1	
93%	192 nM	52 nM	61 nM	30 µM (≈ 12.3 µg/mL)	O=C(c1ccc(-c2nc3cc(F)ccc3o2)cc1)N1CCN(C(=O)C2(O)CC2)CC1	Activity [6]: Toxic
65%	≥ 50000 nM				O=C(c1ccc(-c2ccccc2)cc1)N1CCN(C(=O)[C@@H]2CCCO2)CC1	
100%	213 nM	47 nM	90 nM	39 µM (≈ 16 µg/mL)	O=C(c1ccc(-c2nc3ccc(F)cc3o2)cc1)N1CCN(C(=O)C2(O)CC2)CC1	IC50 [10]: 26 nM; Tmax [11]: 2 h; Cmax [12]: 8.4 µM; AUC(0-t) at 8 h [13]: 46 µM·h; bioavailability [14]: 95%; Tmax [15]: 3 h; Cmax [16]: 33 µM; AUC(0-t) at 24 h [17]: 440 µM·h; bioavailability [18]: 84%; inhibition [19]: Dose-dependent effect; inhibition in vivo at 25 mg/kg [20]: 32%; inhibition in vivo at 50 mg/kg [21]: 50%; remaining at 1 h [7]: 97%; remaining at 1 h [8]: 83%; AUC [9]: 46 µM·h; Activity [6]: Non-Toxic
79%	32 nM	2 nM	101 nM	71 µM (≈ 28.5 µg/mL)	O=C(c1ccc(-c2ccc3ccccc3n2)cc1)N1CCN(C(=O)C2(O)CC2)CC1	
45%	13 nM	13 nM	11 nM	77 µM (≈ 30.9 µg/mL)	O=C(c1ccc(-c2ccc3cnccc3c2)cc1)N1CCN(C(=O)C2(O)CC2)CC1	remaining at 1 h [7]: 1%; remaining at 1 h [8]: 0%; AUC [9]: 0.1 µM·h
	1140 nM				O=C(c1ccc(-c2ccccc2)cc1)N1CCN(C(=O)C2CCCO2)CC1 (racemic)	IC50 [22]: 1800 nM; IC50 [23]: > 50 µM; IC50 [24]: > 50 µM; IC50 [25]: > 50 µM
84%	57 nM	214 nM	67 nM	18 µM (≈ 7.33 µg/mL)	O=C(c1ccc(-c2nc3ccccc3s2)cc1)N1CCN(C(=O)C2(O)CC2)CC1	
92%	110 nM	146 nM	336 nM	33 µM (≈ 13.3 µg/mL)	O=C(c1ccc(-c2ccc(Cl)cc2F)cc1)N1CCN(C(=O)C2(O)CC2)CC1	remaining at 1 h [7]: 84%; remaining at 1 h [8]: 70%; AUC [9]: 47.6 µM·h
